Experimental findings from ChEMBL document CHEMBL3244345, “Cytostatic quinones. 3. Synthesis of benzotriazolequinones by a new oxidation with m-chloroperbenzoic acid. Biochemical studies” (1978) are described below.

One experiment relates to HeLa. Briefly: Cytostatic activity against human HeLa cells assessed as growth inhibition after 72 hrs by colorimetric method. It is filed as functional. The conditions noted are these: read-out: ED50 (the source's name). The method, boiled down:
(§1)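 HeLa or KB cells at 10⁵ cells/mL in Minimal Medium Eagle with 10% fetal calf serum were incubated at 37 °C in Leighton tubes. After the cells attached (2-3 h), compound was added in sterile saline with 0.05% Tween 80, making up 10% of the final volume. After 72 h at 37 °C, growth was read as cell protein (Oyama–Eagle colorimetric method). 6-Mercaptopurine was the positive control. ED₅₀ was derived.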

The next experiment relates to KB. Briefly: Cytostatic activity against human KB cells assessed as growth inhibition after 72 hrs by colorimetric method. It is filed as functional. As to conditions: read-out: ED50 (the source's name). An outline of the steps:
as §1

For experiment [1], the system named is Ehrlich. The experiment is described as follows: Inhibition of DNA synthesis in mouse Ehrlich ascite carcinoma cells assessed as incorporation of [3H]thymidine after 1.5 hrs by liquid scintillation spectrophotometer. Format: functional, cell-based. An outline of the steps:
(§2)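 Ehrlich ascites cells were taken from mice bearing 7-day nonbloody tumors, washed in saline, and resuspended at 5×10⁵ cells/mL in Eagle Spinner medium with 10% fetal calf serum. They were stirred 1.5 h at 37 °C with compound and one labelled precursor: [¹⁴C]glucose 0.2 μCi, [³H]thymidine 0.1 μCi, [³H]uridine 0.5 μCi, or [³H]proline. Then 1 mL samples were diluted in cold saline and pelleted.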

The test system of experiment [2] is Ehrlich. Briefly: Inhibition of RNA synthesis in mouse Ehrlich ascite carcinoma cells assessed as incorporation of [3H]uridine after 1.5 hrs by liquid scintillation spectrophotometer. Format: functional, cell-based. The method, boiled down:
as §2

Experiment [3] concerns Ehrlich. The experiment is described as follows: Inhibition of protein synthesis in mouse Ehrlich ascite carcinoma cells assessed as incorporation of [3H]proline after 1.5 hrs by liquid scintillation spectrophotometer. It is filed as functional, cell-based. An outline of the steps:
as §2

The subject of experiment [4] is Ehrlich. The experiment is described as follows: Inhibition of [3H]glucose uptake in mouse Ehrlich ascite carcinoma cells after 1.5 hrs by liquid scintillation spectrophotometer. It is filed as functional, cell-based. As to conditions: in the assay text read “[14C]glucose” for “[3H]glucose”. An outline of the steps:
as §2

The test system of experiment [5] is Ehrlich. The experiment is described as follows: Irreversible inhibition of DNA synthesis in mouse Ehrlich ascite carcinoma cells assessed as incorporation of [3H]thymidine at 10 ug/ml after 1.5 hrs by liquid scintillation spectrophotometer. Format: functional, cell-based. An outline of the steps: (§3)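 For reversibility, Ehrlich ascites cells were preincubated 1.5 h at 37 °C with or without 10 μg/mL quinone. They were washed in saline at room temperature and resuspended in fresh Eagle Spinner medium. They were then incubated at 37 °C with radiolabelled glucose, thymidine, uridine or proline at the same amounts as the direct assay. Samples were taken over time to follow incorporation.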

The subject of experiment [6] is Ehrlich. Briefly: Irreversible inhibition of RNA synthesis in mouse Ehrlich ascite carcinoma cells assessed as incorporation of [3H]uridine at 10 ug/ml after 1.5 hrs by liquid scintillation spectrophotometer. It is filed as functional, cell-based. The method, boiled down: as §3
Experiment [7] deals with Ehrlich. The experiment is described as follows: Irreversible inhibition of protein synthesis in mouse Ehrlich ascite carcinoma cells assessed as incorporation of [3H]proline at 10 ug/ml after 1.5 hrs by liquid scintillation spectrophotometer. Format: functional, cell-based. An outline of the steps:
as §3

The test system of experiment [8] is Ehrlich. The experiment is described as follows: Irreversible inhibition of [3H]glucose uptake in mouse Ehrlich ascite carcinoma cells at 10 ug/ml after 1.5 hrs by liquid scintillation spectrophotometer. The conditions noted are these: in the assay text read “[14C]glucose” for “[3H]glucose”. It is filed as functional, cell-based. An outline of the steps: as §3

SMILES strings stand for the structures. In brackets after ≈: the same amount, converted by molar mass. Activity calls are given as the source filed them. The rule behind the calls is not given here.

Regarding `CC1=CC(=O)c2nn(C)nc2C1=O`, the EC50 in the experiment with HeLa is 0.3 µg/mL (≈ 1.69 µM); in the experiment with KB, 2.5 µg/mL (≈ 14.1 µM). Besides, the inhibition entry with Ehrlich [1], with Ehrlich [2], with Ehrlich [3] and with Ehrlich [4] was “Active” each time.

Take `Cc1cc2c(cc1C)[n+]([O-])nn2C`: the EC50 in the experiment with HeLa and in the experiment with KB was greater than 100 µg/mL each time.

For the compound `COC(=O)C(C)n1n[n+]([O-])c2cc(C)c(C)cc21` (stereo not given), the EC50 in the experiment on HeLa and in the experiment with KB was greater than 100 µg/mL each time.

For `COC(=O)Cn1nc2c(n1)C(=O)C(C)=C(C)C2=O`, the values for the EC50 in the experiment with HeLa and with KB were 1 µg/mL (≈ 4.01 µM) and 4 µg/mL (≈ 16 µM), respectively. In addition, the inhibition result in the experiment on Ehrlich [1], with Ehrlich [2], in the experiment with Ehrlich [3] and with Ehrlich [4] was “Active” throughout.

Take `CC1=C(C)C(=O)c2nn(Cc3ccccc3)nc2C1=O`: the EC50 is 0.8 µg/mL (≈ 2.99 µM) in the experiment on HeLa and 3.5 µg/mL (≈ 13.1 µM) with KB. In addition, the inhibition entry in the experiment on Ehrlich [1], in the experiment on Ehrlich [2], in the experiment on Ehrlich [3] and with Ehrlich [4] was “Active” throughout.

Turning to `CC1=C(C)C(=O)c2nn(C)nc2C1=O`, the EC50 was 0.5 µg/mL (≈ 2.62 µM) with HeLa and 3 µg/mL (≈ 15.7 µM) in the experiment with KB. Also, the inhibition result in the experiment on Ehrlich [1], in the experiment with Ehrlich [2], in the experiment on Ehrlich [3] and in the experiment on Ehrlich [4] was “Active” each time.

Consider `COC(=O)Cn1nc2c(n1)C(=O)C(C)=CC2=O`, for which the EC50 in the experiment with HeLa is 0.5 µg/mL (≈ 2.13 µM); in the experiment on KB, 1.5 µg/mL (≈ 6.38 µM). In addition, the inhibition entry with Ehrlich [1], in the experiment on Ehrlich [2], with Ehrlich [3], in the experiment on Ehrlich [4], in the experiment with Ehrlich [5] and in the experiment with Ehrlich [6] was “Active” throughout. Besides, the inhibition result in the experiment with Ehrlich [7] and in the experiment with Ehrlich [8] was “Active” each time.

In the case of `COC(=O)C(C)n1nc2c(n1)C(=O)C(C)=C(C)C2=O` (stereo not given), the EC50 with HeLa was determined as 0.9 µg/mL (≈ 3.42 µM); in the experiment on KB, 3.5 µg/mL (≈ 13.3 µM). In addition, the inhibition result in the experiment with Ehrlich [1], with Ehrlich [2], with Ehrlich [3] and in the experiment on Ehrlich [4] was “Active” in each case.

In the case of `COC(=O)Cn1n[n+]([O-])c2cc(C)c(C)cc21`, the EC50 in the experiment on HeLa and in the experiment with KB was greater than 100 µg/mL throughout.

Take `Cc1cc2c(cc1C)[n+]([O-])nn2Cc1ccccc1`: the EC50 with HeLa and in the experiment on KB was greater than 100 µg/mL each time.

For the compound `Sc1ncnc2nc[nH]c12` [MERCAPTOPURINE ANHYDROUS], the EC50 in the experiment with HeLa and in the experiment on KB was 0.1 µg/mL (≈ 0.657 µM) throughout.
